Drawing on ChEMBL document CHEMBL3763127, “Design, synthesis and biological evaluation of novel asperphenamate derivatives” (Eur J Med Chem, 2016), this text covers IC50 for 31 compounds.

What all share (type): functional, cell-based
Assay [1] in a line: Cytotoxicity against human Bel7402 cells after 3 days by MTT assay. The following applies: Bel-7402, 72 h. The method in brief: (§1)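 MCF-7, HeLa and BEL-7402 cells were grown in RPMI 1640 with 10% heat-inactivated FBS, 1 mM glutamine and penicillin/streptomycin at 37 °C under 5% CO2. They were exposed to compound for 3 days, then read by MTT at 570 nm. Viability was taken as treated/control absorbance, and IC50 was derived from it. Values are mean SD of three independent experiments.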

For another assay, the system named is HeLa. Put plainly: Cytotoxicity against human HeLa cells after 3 days by MTT assay. To be noted: 72 h. The method, boiled down:
as §1
(In general: Formazan colour is commonly taken as a measure of viable cells.)

The next assay concerns MCF7. The experiment in a line: Cytotoxicity against human MCF7 cells after 3 days by MTT assay. The following applies: MCF7, 72 h. The method, boiled down: as §1

pIC50: −log10 of the molar value.

The pIC50 is the IC50 on a negative log10 scale, so that one unit is a factor of ten. The low end stands for a large IC50, the high end for a small IC50. With `O=C(N[C@H](COC(=O)[C@@H](Cc1ccccc1)NC(=O)n1ccnc1)Cc1ccccc1)c1ccccc1` (single isomer, unassigned), the pIC50 in assay [1] was 4.11; in the assay with HeLa, 4.14; with MCF7, 4.18.

As to `CS(=O)(=O)N[C@H](Cc1ccccc1)C(=O)OC[C@@H](Cc1ccccc1)NC(=O)c1ccccc1`, the results for the negative logarithm of the IC50 (pIC50) (in assay [1]; in the assay with HeLa; in the assay with MCF7) were 4.28, 4.19 and 4.22, respectively.

Consider `O=C(N[C@@H](COC(=O)[C@@H](Cc1ccccc1)NC(=O)c1cccnc1)Cc1ccccc1)c1ccccc1`, for which the pIC50 (in assay [1]; in the assay on HeLa; in the assay with MCF7) was under 4.00 in each case.

Turning to `O=C(N[C@@H](COC(=O)[C@H](Cc1ccccc1)NC(=O)c1ccncc1)Cc1ccccc1)c1ccccc1` (single isomer, unassigned), the pIC50 is under 4.00 in assay [1], under 4.00 with HeLa and 4.19 in the assay on MCF7.

As for `O=C(N[C@@H](COC(=O)[C@H](Cc1ccccc1)NC(=O)c1cccnc1)Cc1ccccc1)c1ccccc1` (single isomer, unassigned), the pIC50 (in assay [1]; in the assay on HeLa; in the assay on MCF7) was under 4.00 in each case.

Regarding `O=C(N[C@H](COC(=O)[C@H](Cc1ccccc1)NC(=O)n1cncn1)Cc1ccccc1)c1ccccc1`, the pIC50 (in assay [1]; in the assay with HeLa; with MCF7) was under 4.00 throughout.

For `O=C(N[C@H](COC(=O)[C@H](Cc1ccccc1)NC(=O)c1cccnc1)Cc1ccccc1)c1ccccc1`, the pIC50 (in assay [1]; in the assay with HeLa; with MCF7) was under 4.00 each time.

As for `O=C(N[C@H](COC(=O)[C@@H](Cc1ccccc1)NC(=O)n1cncn1)Cc1ccccc1)c1ccccc1` (single isomer, unassigned), the pIC50 in assay [1] was 4.09; with HeLa it was 4.10; with MCF7, 4.17.

For `O=C(N[C@H](COC(=O)[C@H](Cc1ccccc1)NC(=O)c1cccs1)Cc1ccccc1)c1ccccc1`, the negative-log IC50 (pIC50) (in assay [1]; in the assay with HeLa; with MCF7) was under 4.00 in each case.

`O=C(N[C@H](COC(=O)[C@@H](Cc1ccccc1)NC(=O)c1ccncc1)Cc1ccccc1)c1ccccc1` (single isomer, unassigned): the pIC50 is 4.71 in assay [1], 4.47 in the assay with HeLa and 4.82 with MCF7.

Regarding `CS(=O)(=O)N[C@@H](Cc1ccccc1)C(=O)OC[C@@H](Cc1ccccc1)NC(=O)c1ccccc1`, the negative-log IC50 (pIC50) (in assay [1]; in the assay on HeLa; with MCF7) was under 4.00 each time.

As for `Cc1ccc(S(=O)(=O)N[C@@H](Cc2ccccc2)C(=O)OC[C@@H](Cc2ccccc2)NC(=O)c2ccccc2)cc1`, the pIC50 in assay [1] was 4.27; with HeLa, 4.38; in the assay on MCF7, 4.54.

For the compound `O=C(N[C@@H](COC(=O)[C@H](Cc1ccccc1)NC(=O)c1cccs1)Cc1ccccc1)c1ccccc1`, the negative logarithm of the IC50 (pIC50) (in assay [1]; in the assay with HeLa; in the assay with MCF7) was under 4.00 throughout.

Regarding `O=C(N[C@H](COC(=O)[C@H](Cc1ccccc1)NC(=O)c1ccco1)Cc1ccccc1)c1ccccc1`, the pIC50 (in assay [1]; in the assay with HeLa; with MCF7) was under 4.00 throughout.

Consider `O=C(N[C@@H](COC(=O)[C@@H](Cc1ccccc1)NC(=O)n1ccnc1)Cc1ccccc1)c1ccccc1`, for which the results for the pIC50 (in assay [1]; in the assay on HeLa; in the assay with MCF7) were 4.04, 4.10 and 4.06, respectively.

Regarding `O=C(N[C@H](COC(=O)[C@@H](Cc1ccccc1)NC(=O)c1cccs1)Cc1ccccc1)c1ccccc1`, the negative logarithm of the IC50 (pIC50) (in assay [1]; in the assay on HeLa; in the assay on MCF7) was under 4.00 in each case.

As for `O=C(N[C@@H](COC(=O)[C@H](Cc1ccccc1)NC(=O)c1ccco1)Cc1ccccc1)c1ccccc1` (single isomer, unassigned), the pIC50 (in assay [1]; in the assay with HeLa; in the assay on MCF7) was under 4.00 throughout.

As for `O=C(N[C@H](COC(=O)[C@H](Cc1ccccc1)NC(=O)n1ccnc1)Cc1ccccc1)c1ccccc1`, the negative logarithm of the IC50 (pIC50) (in assay [1]; in the assay on HeLa; with MCF7) was under 4.00 each time.

For `Cc1ccc(S(=O)(=O)N[C@@H](Cc2ccccc2)C(=O)OC[C@H](Cc2ccccc2)NC(=O)c2ccccc2)cc1`, the pIC50 in assay [1] is 4.30; in the assay with HeLa, 4.42; in the assay with MCF7 it was 4.21.

On to `O=C(N[C@@H](COC(=O)[C@@H](Cc1ccccc1)NC(=O)n1cncn1)Cc1ccccc1)c1ccccc1`, for which the pIC50 in assay [1] is 4.02; in the assay on HeLa it was 4.04; in the assay on MCF7, 4.05.

As to `O=C(N[C@H](COC(=O)[C@@H](Cc1ccccc1)NC(=O)c1cccnc1)Cc1ccccc1)c1ccccc1` (single isomer, unassigned), the pIC50 was 4.78 in assay [1], 4.60 in the assay with HeLa and 4.78 with MCF7.

Take `CS(=O)(=O)N[C@@H](Cc1ccccc1)C(=O)OC[C@H](Cc1ccccc1)NC(=O)c1ccccc1`: the results for the pIC50 (in assay [1]; in the assay with HeLa; in the assay with MCF7) were 4.15, 4.03 and 4.12, respectively.

Take `Cc1ccc(S(=O)(=O)N[C@H](Cc2ccccc2)C(=O)OC[C@@H](Cc2ccccc2)NC(=O)c2ccccc2)cc1`: the pIC50 in assay [1] was 4.65; with HeLa it was 4.50; with MCF7 it was 4.43.

As to `CS(=O)(=O)N[C@H](Cc1ccccc1)C(=O)OC[C@H](Cc1ccccc1)NC(=O)c1ccccc1`, the negative-log IC50 (pIC50) in assay [1] was 4.43; with HeLa, 4.66; in the assay with MCF7 it was 4.66.

Consider `O=C(N[C@@H](COC(=O)[C@H](Cc1ccccc1)NC(=O)n1cncn1)Cc1ccccc1)c1ccccc1` (single isomer, unassigned), for which the negative logarithm of the IC50 (pIC50) (in assay [1]; in the assay on HeLa; in the assay with MCF7) was under 4.00 each time.

As to `O=C(N[C@@H](COC(=O)[C@@H](Cc1ccccc1)NC(=O)c1cccs1)Cc1ccccc1)c1ccccc1`, the pIC50 (in assay [1]; with HeLa; in the assay with MCF7) was under 4.00 throughout.

Turning to `O=C(N[C@H](COC(=O)[C@H](Cc1ccccc1)NC(=O)c1ccncc1)Cc1ccccc1)c1ccccc1`, the pIC50 (in assay [1]; in the assay with HeLa; in the assay with MCF7) was under 4.00 in each case.

As for `O=C(N[C@@H](COC(=O)[C@H](Cc1ccccc1)NC(=O)n1ccnc1)Cc1ccccc1)c1ccccc1` (single isomer, unassigned), the pIC50 (in assay [1]; with HeLa; in the assay with MCF7) was under 4.00 each time.

On to `O=C(N[C@@H](COC(=O)[C@@H](Cc1ccccc1)NC(=O)c1ccco1)Cc1ccccc1)c1ccccc1`, for which the pIC50 (in assay [1]; in the assay with HeLa; with MCF7) was under 4.00 throughout.

In the case of `O=C(N[C@H](COC(=O)[C@@H](Cc1ccccc1)NC(=O)c1ccco1)Cc1ccccc1)c1ccccc1` (single isomer, unassigned), the negative-log IC50 (pIC50) (in assay [1]; in the assay on HeLa; in the assay with MCF7) was under 4.00 in each case.

Consider `O=C(N[C@@H](COC(=O)[C@@H](Cc1ccccc1)NC(=O)c1ccncc1)Cc1ccccc1)c1ccccc1`, for which the values for the negative-log IC50 (pIC50) (in assay [1]; with HeLa; in the assay with MCF7) were 4.19, 4.05 and 4.27, respectively.
